Reference: ChEMBL document CHEMBL3259675, “Novel N-substituted sophoridinol derivatives as anticancer agents” (Eur J Med Chem, 2014)
Converted amounts (≈) assume the structure as drawn.

Assays:
HepG2 [1] = experiment: Antiproliferative activity against human HepG2 cells assessed as growth inhibition at 10 ug/ml after 48 hrs by MTT assay; assay type: functional; details: HepG2, 48 h
Summary of the method: (§1)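 Cell lines from ATCC, grown in MEM-EBSS with 10% FBS and 1% penicillin-streptomycin at 37 °C, 5% CO2. Seeded at 4000 cells/well, left 24 h, then exposed to a concentration series for 48 h. Growth read by MTT. Percent inhibition was computed at each concentration and IC50 derived from it. Triplicate determinations, reported as mean SD.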

HepG2 [2] = experiment: Antiproliferative activity against human HepG2 cells assessed as growth inhibition after 48 hrs by MTT assay; assay type: functional, cell-based; details: HepG2, 48 h; summary of the method: as §1

| Structure (SMILES) | inhibition at 10 µg/mL (HepG2 [1]) [%] | IC50 (HepG2 [2]) [µg/mL] |
| --- | --- | --- |
| CC(C)CN1C[C@H]2CCCN3CCC[C@@H]([C@H]23)[C@H]1CCCCO | 9.1 | – |
| O=C(O)CCC[C@@H]1[C@H]2CCCN3CCC[C@H](CN1C(=O)CBr)[C@@H]23 | – | 15.4 (≈ 39.8 µM) |
| OCCCC[C@@H]1[C@H]2CCCN3CCC[C@H](CN1Cc1ccco1)[C@@H]23 | 33.2 | – |
| O=C1CCC[C@@H]2[C@H]3CCCN4CCC[C@H](CN12)[C@@H]34 [SOPHORIDINE] | – | > 20 |
| CC(C)(C)CN1C[C@H]2CCCN3CCC[C@@H]([C@H]23)[C@H]1CCCCO | 95.7 | – |
| COC(=O)CCC[C@@H]1[C@H]2CCCN3CCC[C@H](CN1Cc1cccc(F)c1)[C@@H]23 | 81.8 | – |
| COCCCC[C@@H]1[C@H]2CCCN3CCC[C@H](CN1Cc1ccc(F)cc1)[C@@H]23 | 6.8 | – |
| O=C(O)CCC[C@@H]1[C@H]2CCCN3CCC[C@H](CN1Cc1ccc(F)cc1)[C@@H]23 | 2 | – |
| O=C(O)CCC[C@@H]1[C@H]2CCCN3CCC[C@H](CN1Cc1ccncc1)[C@@H]23 | 22.3 | – |
| CCCN1C[C@H]2CCCN3CCC[C@@H]([C@H]23)[C@H]1CCCC(=O)O | 25.3 | – |
| O=C(O)CCC[C@@H]1[C@H]2CCCN3CCC[C@H](CN1Cc1ccc(Br)cc1)[C@@H]23 | 24.9 | – |
| CCCN1C[C@H]2CCCN3CCC[C@@H]([C@H]23)[C@H]1CCCC(=O)OC | 24.9 | – |
| CCOCCCC[C@@H]1[C@H]2CCCN3CCC[C@H](CN1Cc1ccc(F)cc1)[C@@H]23 | 5.1 | – |
| COC(=O)CCC[C@@H]1[C@H]2CCCN3CCC[C@H](CN1Cc1cccc(Cl)c1)[C@@H]23 | 84.9 | – |
| OCCCC[C@@H]1[C@H]2CCCN3CCC[C@H](CN1Cc1cccc(F)c1)[C@@H]23 | 24.3 | – |
| CC(C)CN1C[C@H]2CCCN3CCC[C@@H]([C@H]23)[C@H]1CCCC(=O)O | 10.7 | – |
| O=C(O)CCC[C@@H]1[C@H]2CCCN3CCC[C@H](CN1Cc1ccc(Cl)cc1)[C@@H]23 | 3.5 | – |
| NC(=O)CCC[C@@H]1[C@H]2CCCN3CCC[C@H](CN1Cc1ccc(Cl)cc1)[C@@H]23 | 1.7 | – |
| OCCCC[C@@H]1[C@H]2CCCN3CCC[C@H](CN1Cc1ccccc1)[C@@H]23 | 18.7 | – |
| CCOCCCC[C@@H]1[C@H]2CCCN3CCC[C@H](CN1Cc1ccc(Cl)cc1)[C@@H]23 | 0.2 | – |
| OCCCC[C@@H]1[C@H]2CCCN3CCC[C@H](CN1Cc1ccccc1Cl)[C@@H]23 | 88.1 | – |
| COCCCC[C@@H]1[C@H]2CCCN3CCC[C@H](CN1Cc1ccc(Cl)cc1)[C@@H]23 | 0.3 | – |
| OCCCC[C@@H]1[C@H]2CCCN3CCC[C@H](CN1Cc1ccccc1F)[C@@H]23 | 30.9 | – |
| COC(=O)CCC[C@@H]1[C@H]2CCCN3CCC[C@H](CN1Cc1ccccc1F)[C@@H]23 | 60.8 | – |
